Laboratory results: ChEMBL document CHEMBL1926683, “Synthesis and anticancer activity of 4β-alkylamidochalcone and 4β-cinnamido linked podophyllotoxins as apoptotic inducing agents” (Eur J Med Chem, 2012)

Experiments:
Format in all cases: functional, cell-based
[1] = system: MCF7; test: Anticancer activity against human MCF7 cells after 48 hrs by MTT assay; conditions: MCF7, 48 h
Outline: (§1)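 MTT assay. Cells seeded at 1 × 10⁴/well in DMEM with 10% FBS and held 24 h at 37 °C in CO₂. Compounds were diluted in culture medium and added alongside vehicle controls, then incubated 48 h. MTT (5 mg/ml stock) was added for 4 h. Supernatant was removed, formazan dissolved in DMSO, and absorbance read at 540 nm.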

[2] = system: A549; test: Anticancer activity against human A549 cells after 48 hrs by MTT assay; conditions: A549, 48 h; outline: as §1
[3] = system: A-375; test: Anticancer activity against human A375 cells after 48 hrs by MTT assay; conditions: A-375, 48 h; outline: as §1
[4] = system: HT-29; test: Anticancer activity against human HT-29 cells after 48 hrs by MTT assay; conditions: HT-29, 48 h; outline: as §1
[5] = system: ACHN; test: Anticancer activity against human ACHN cells after 48 hrs by MTT assay; outline: as §1

Row | Compound | IC50 [1] [µM] | IC50 [2] [µM] | IC50 [3] [µM] | IC50 [4] [µM] | IC50 [5] [µM]
1 | COc1cccc2c1C(=O)c1c(O)c3c(c(O)c1C2=O)C[C@@](O)(C(=O)CO)C[C@@H]3O[C@H]1C[C@H](N)[C@H](O)[C@H](C)O1 [DOXORUBICIN] | 2.02 | 2.18 | 5.51 | 1.06 | 0.79
2 | COc1cccc(C(=O)/C=C/c2ccc(OCC(=O)N[C@@H]3c4cc5c(cc4[C@@H](c4cc(OC)c(OC)c(OC)c4)[C@H]4C(=O)OC[C@@H]43)OCO5)c(OC)c2)c1 | 21.8 | 9.1 | 13.8 | 8.1 | 13.8
3 | COc1cc(C(=O)/C=C/c2cccc(OCCCCCC(=O)N[C@@H]3c4cc5c(cc4[C@@H](c4cc(OC)c(OC)c(OC)c4)[C@H]4C(=O)OC[C@@H]43)OCO5)c2)cc(OC)c1OC | 8.3 | 14.7 | 11.5 | 21.1 | 20.8
4 | COc1cc([C@@H]2c3cc4c(cc3[C@@H](NC(=O)/C=C/c3ccc(F)cc3)[C@H]3COC(=O)[C@H]23)OCO4)cc(OC)c1OC | 14.6 | 6.8 | 9.5 | 7.1 | 18.6
5 | COc1cc([C@@H]2c3cc4c(cc3[C@H](O)[C@H]3COC(=O)[C@H]23)OCO4)cc(OC)c1OC [PODOFILOX] | 1.18 | 3.75 | 2.62 | 0.78 | 2.12
6 | COc1cc(/C=C/C(=O)c2ccc(F)cc2)ccc1OCC(=O)N[C@@H]1c2cc3c(cc2[C@@H](c2cc(OC)c(OC)c(OC)c2)[C@H]2C(=O)OC[C@@H]21)OCO3 | 19.1 | 26.4 | 12.2 | 21.6 | 26.7
7 | COc1cc([C@@H]2c3cc4c(cc3[C@@H](NC(=O)/C=C/c3ccc(Br)cc3)[C@H]3COC(=O)[C@H]23)OCO4)cc(OC)c1OC | 11.2 | 9.5 | 17.8 | 19.2 | 14.3
8 | COc1ccc(/C=C/C(=O)N[C@@H]2c3cc4c(cc3[C@@H](c3cc(OC)c(OC)c(OC)c3)[C@H]3C(=O)OC[C@@H]32)OCO4)cc1 | 15.7 | 7.7 | 19.1 | 17.6 | 17.8
9 | COc1ccc(/C=C/C(=O)c2cc(OC)c(OC)c(OC)c2)cc1OCCCCCC(=O)N[C@@H]1c2cc3c(cc2[C@@H](c2cc(OC)c(OC)c(OC)c2)[C@H]2C(=O)OC[C@@H]21)OCO3 | 12.6 | 16.7 | 10.3 | 6.47 | 13.4
10 | COc1cc(C(=O)/C=C/c2cccc(OCC(=O)N[C@@H]3c4cc5c(cc4[C@@H](c4cc(OC)c(OC)c(OC)c4)[C@H]4C(=O)OC[C@@H]43)OCO5)c2)cc(OC)c1OC | 24.4 | 16.8 | 18.2 | 15.6 | 9.1
11 | COc1cccc(C(=O)/C=C/c2ccc(OCCCCCC(=O)N[C@@H]3c4cc5c(cc4[C@@H](c4cc(OC)c(OC)c(OC)c4)[C@H]4C(=O)OC[C@@H]43)OCO5)c(OC)c2)c1 | 17.5 | 14.4 | 20.1 | 11.9 | 13.7
12 | COc1cc(/C=C/C(=O)c2cc(OC)c(OC)c(OC)c2)ccc1OCCCCCC(=O)N[C@@H]1c2cc3c(cc2[C@@H](c2cc(OC)c(OC)c(OC)c2)[C@H]2C(=O)OC[C@@H]21)OCO3 | 10.2 | 13.6 | 9.8 | 12.1 | 19.5
13 | COc1cc(C(=O)/C=C/c2ccc(OCCCCCC(=O)N[C@@H]3c4cc5c(cc4[C@@H](c4cc(OC)c(OC)c(OC)c4)[C@H]4C(=O)OC[C@@H]43)OCO5)cc2)cc(OC)c1OC | 24.8 | 21.5 | 18.4 | 15.3 | 16.5
14 | COc1cc(/C=C/C(=O)c2cccc([N+](=O)[O-])c2)ccc1OCCCCCC(=O)N[C@@H]1c2cc3c(cc2[C@@H](c2cc(OC)c(OC)c(OC)c2)[C@H]2C(=O)OC[C@@H]21)OCO3 | 18.1 | 10.7 | 10.8 | 8.75 | 11.9
15 | COc1cc(/C=C/C(=O)N[C@@H]2c3cc4c(cc3[C@@H](c3cc(OC)c(OC)c(OC)c3)[C@H]3C(=O)OC[C@@H]32)OCO4)cc(OC)c1OC | 17.7 | 7.9 | 14 | 8.34 | 13.1
16 | COc1cc(/C=C/C(=O)c2c(C)nc3ccccc3c2C)ccc1OCCCCCC(=O)N[C@@H]1c2cc3c(cc2[C@@H](c2cc(OC)c(OC)c(OC)c2)[C@H]2C(=O)OC[C@@H]21)OCO3 | 8.6 | 10.6 | 10.3 | 11.8 | 10.7

Row | Compound | IC50 [1] [µM] | IC50 [2] [µM] | IC50 [3] [µM] | IC50 [4] [µM] | IC50 [5] [µM]
17 | COc1cc(/C=C/C(=O)c2c(C)nc3ccccc3c2-c2ccccc2)ccc1OCCCCCC(=O)N[C@@H]1c2cc3c(cc2[C@@H](c2cc(OC)c(OC)c(OC)c2)[C@H]2C(=O)OC[C@@H]21)OCO3 | 2.2 | 7.7 | 6.8 | 8.9 | 9.46
18 | COc1cc(/C=C/C(=O)c2ccc(F)cc2)ccc1OCCCCCC(=O)N[C@@H]1c2cc3c(cc2[C@@H](c2cc(OC)c(OC)c(OC)c2)[C@H]2C(=O)OC[C@@H]21)OCO3 | 15.8 | 5.9 | 11.4 | 11.7 | 9.3
19 | COc1cc([C@@H]2c3cc4c(cc3[C@@H](NC(=O)/C=C/c3ccc(Cl)cc3)[C@H]3COC(=O)[C@H]23)OCO4)cc(OC)c1OC | 13.7 | 8.8 | 5.7 | 11.4 | 7.54
20 | O=C(O)/C=C/c1ccc(C(F)(F)F)cc1 | 142 | 56 | 91 | 75 | 128
21 | COc1cc([C@@H]2c3cc4c(cc3[C@@H](NC(=O)/C=C/c3ccc(Cl)c(Cl)c3)[C@H]3COC(=O)[C@H]23)OCO4)cc(OC)c1OC | 20.1 | 8.4 | 13.2 | 21 | 17.7
22 | COc1cc(/C=C/C(=O)c2cc(OC)c(OC)c(OC)c2)ccc1OCC(=O)N[C@@H]1c2cc3c(cc2[C@@H](c2cc(OC)c(OC)c(OC)c2)[C@H]2C(=O)OC[C@@H]21)OCO3 | 14.9 | 10.7 | 7.8 | 9.54 | 8.51
23 | COc1ccc(/C=C/C(=O)c2cc(OC)c(OC)c(OC)c2)cc1OCC(=O)N[C@@H]1c2cc3c(cc2[C@@H](c2cc(OC)c(OC)c(OC)c2)[C@H]2C(=O)OC[C@@H]21)OCO3 | 15.4 | 11.7 | 11.5 | 5.98 | 11.1
24 | COc1cc(/C=C/C(=O)c2c(C)nc3ccccc3c2-c2ccccc2)ccc1OCC(=O)N[C@@H]1c2cc3c(cc2[C@@H](c2cc(OC)c(OC)c(OC)c2)[C@H]2C(=O)OC[C@@H]21)OCO3 | 11.2 | 13.4 | 7.7 | 7.75 | 15.7
25 | COc1ccc(C(=O)/C=C/c2ccc(OCC(=O)N[C@@H]3c4cc5c(cc4[C@@H](c4cc(OC)c(OC)c(OC)c4)[C@H]4C(=O)OC[C@@H]43)OCO5)c(OC)c2)cc1 | 16.2 | 8.3 | 9.3 | 16.9 | 16.1
26 | COc1cc(/C=C/C(=O)c2cccc([N+](=O)[O-])c2)ccc1OCC(=O)N[C@@H]1c2cc3c(cc2[C@@H](c2cc(OC)c(OC)c(OC)c2)[C@H]2C(=O)OC[C@@H]21)OCO3 | 6.7 | 9 | 5.3 | 8.41 | 13.2
27 | COc1cc(/C=C/C(=O)c2c(C)nc3ccccc3c2C)ccc1OCC(=O)N[C@@H]1c2cc3c(cc2[C@@H](c2cc(OC)c(OC)c(OC)c2)[C@H]2C(=O)OC[C@@H]21)OCO3 | 13.8 | 15.4 | 14.5 | 12.3 | 10.8
28 | COc1cc(C(=O)/C=C/c2ccc(OCC(=O)N[C@@H]3c4cc5c(cc4[C@@H](c4cc(OC)c(OC)c(OC)c4)[C@H]4C(=O)OC[C@@H]43)OCO5)cc2)cc(OC)c1OC | 24.2 | 19.1 | 25.8 | 12.4 | 10.2
29 | O=C(O)/C=C/c1ccccc1 [CINNAMIC ACID] | 108 | 87 | 64 | 114 | 91
30 | COc1ccc(C(=O)/C=C/c2ccc(OCCCCCC(=O)N[C@@H]3c4cc5c(cc4[C@@H](c4cc(OC)c(OC)c(OC)c4)[C@H]4C(=O)OC[C@@H]43)OCO5)c(OC)c2)cc1 | 12 | 19 | 13 | 16 | 10
31 | COc1cc([C@@H]2c3cc4c(cc3[C@@H](NC(=O)/C=C/c3ccc([N+](=O)[O-])cc3)[C@H]3COC(=O)[C@H]23)OCO4)cc(OC)c1OC | 10.1 | 8.2 | 14.5 | 18.1 | 12.8
